Assay results from ChEMBL document CHEMBL5532644, “Discovery of 4-hydroxyl pyrazole derivatives as potent ferroptosis inhibitors” (Eur J Med Chem, 2024).
One block for each compound: values may come before it. Calls of active or inactive are those of the source. No cut-off for these calls is given here.

What was measured:
HT-1080 [1] = test: Anti-ferroptotic activity in human HT-1080 cells assessed as cell viability incubated for 24 hrs by Cell-titer-glo assay; assay type: functional, cell-based
Procedure, shortened: (§1)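 Seeded at 2000–5000 cells/well; 24 h later cells were co-treated with 1 μM RSL3 and graded inhibitor concentrations for 24 h, then viability was read. EC50 came from sigmoidal nonlinear regression fits. Three independent experiments, means ± SD. HT-1080 and H9c2 were grown in DMEM; BJ in α-MEM with nonessential amino acids and 1 mM pyruvate; all media had 10% FBS.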

[2] = Antioxidant activity assessed as ABTS radical scavenging activity measured for 6 mins by absorbance based analysis; assay type: functional
Procedure, shortened: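 ABTS (14 mM stock in water) was oxidised with 2.45 mM (final) potassium persulfate in the dark at room temperature for 18 h. The radical was diluted to 100 μM in 50 mM sodium phosphate, pH 7.4. Compounds (1–100 μM) were added, incubated at 30 °C for 6 min, and absorbance was read at 415 nm.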

[3] = Antioxidant activity assessed as DPPH radical scavenging activity incubated for 1 hr by spectrophotometric analysis; assay type: functional
Procedure, shortened: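 Compound in DMSO was mixed with methanolic DPPH to give 40 μM DPPH (final) across a range of compound concentrations. After 1 h at room temperature, absorbance was read at 517 nm. Scavenging % = [A(DMSO) − A(sample)]/[A(DMSO) − A(methanol)] × 100, with DMSO as zero control and methanol as blank.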

786-0 [4] = test: Inhibition of RSL3-induced ferroptosis in human 786-0 cells assessed as recovery from loss of cell morphology at 0.0625 uM measured after 1 day by light microscopy based analysis; assay type: functional
Procedure, shortened: (§2)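 786-O cells were seeded at 5000/well. After 24 h, 1 μM RSL3 was added together with inhibitor at 1 or 0.0625 μM. After one day of incubation, cell morphology (shrinkage, membrane rupture) was inspected by light microscopy.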

H9c2 = test: Anti-ferroptotic activity against RSL3 induced ferroptosis in rat H9c2 cells assessed as cell viability incubated for 24 hrs by Cell-titer-glo assay; assay type: functional, cell-based; conditions: H9c2, 24 h; procedure, shortened: as §1
786-0 [5] = test: Anti-ferroptotic activity against RSL3 induced ferroptosis in human 786-0 cells assessed as cell viability incubated for 24 hrs by Cell-titer-glo assay; assay type: functional, cell-based; conditions: 786-0, 24 h; procedure, shortened: as §1
HT-1080 [6] = test: Anti-ferroptotic activity against imidazole ketone erastin (IKE) induced ferroptosis in human HT-1080 cells assessed as cell viability incubated for 24 hrs by Cell-titer-glo assay; assay type: functional, cell-based; conditions: HT-1080, 24 h
Procedure, shortened: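 HT-1080 cells (DMEM, 10% FBS) were seeded at 2000–5000/well. After 24 h they received 2.5 μM IKE plus graded inhibitor concentrations for 24 h, and viability was measured. EC50 came from sigmoidal nonlinear regression. Three independent experiments, means ± SD.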

786-0 [7] = test: Inhibition of RSL3-induced ferroptosis in human 786-0 cells assessed as recovery of membrane rupture at 0.0625 uM measured after 1 day by light microscopy based analysis; assay type: functional, cell-based; procedure, shortened: as §2
HT-1080 [8] = test: Anti-ferroptotic activity against RSL3 induced ferroptosis in human HT-1080 cells assessed as cell viability incubated for 24 hrs by Cell-titer-glo assay; assay type: functional, cell-based; conditions: HT-1080, 24 h; procedure, shortened: as §1
786-0 [9] = test: Inhibition of RSL3-induced ferroptosis in human 786-0 cells assessed as recovery in loss of cell morphology at 1 uM measured after 1 day by light microscopy based analysis; assay type: functional; procedure, shortened: as §2
786-0 [10] = test: Inhibition of RSL3-induced ferroptosis in human 786-0 cells assessed as recovery of membrane rupture at 1 uM measured after 1 day by light microscopy based analysis; assay type: functional, cell-based; procedure, shortened: as §2
HT-1080 [11] = test: Anti-ferroptotic activity against RSL3 induced ferroptosis in human HT-1080 cells assessed as decrease in lipid peroxidation at 1 uM measured after 8 hrs by C11-BODIPY staining based flow cytometric analysis (reference value: 3.06%); assay type: functional; set-up: scale not given: the % may be the effect or the level left
BJ = test: Anti-ferroptotic activity against RSL3 induced ferroptosis in human BJ cells assessed as cell viability incubated for 24 hrs by Cell-titer-glo assay; assay type: functional, cell-based; procedure, shortened: as §1
786-0 [12] = test: Inhibition of RSL3-induced ferroptosis in human 786-0 cells assessed as recovery of shrunken cells at 1 uM measured after 1 day by light microscopy based analysis; assay type: functional, cell-based; procedure, shortened: as §2
786-0 [13] = test: Inhibition of RSL3-induced ferroptosis in human 786-0 cells assessed as recovery of shrunken cells at 0.0625 uM measured after 1 day by light microscopy based analysis; assay type: functional, cell-based; procedure, shortened: as §2
[14] = Metal chelating activity assessed as Fe3+ chelation at 20 mM at […] absorbance
Procedure, shortened: (§3)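 Compound was dissolved in MeOH at 20 mM and mixed with FeSO4 (Fe2+) or FeCl3 (Fe3+) at 10 mM. Samples were diluted with MeOH/H2O, UV–vis spectra were recorded, and the absorption peak at 261 nm was quantified.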

[15] = Metal chelating activity assessed as Fe2+ chelation by measuring change in UV-vis absorption at 20 mM at […] absorbance; procedure, shortened: as §3
[16] = Metal chelating activity assessed as Fe3+ chelation by measuring change in UV-vis absorption at 20 mM at […] absorbance; procedure, shortened: as §3
HT-1080 [17] = test: Anti-ferroptotic activity in human HT-1080 cells assessed as suppression of erastin induced cytosolic ROS accumulation at 1 uM incubated for 24 hrs by DCFH-DA staining based confocal microscopy analysis; assay type: functional, cell-based
Procedure, shortened: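 HT-1080 cells on glass coverslips (4 × 10^5/well, overnight) were co-treated for 24 h with 5 μM erastin and either DMSO or inhibitor at 1 μM. Cells were washed with PBS, loaded with 10 μM (final) DCFH-DA at 37 °C for 20 min, washed three times and imaged by confocal laser scanning microscopy.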

[18] = Metal chelating activity assessed as Fe2+ chelation at 20 mM at […] absorbance; procedure, shortened: as §3

EC50 (HT-1080 [1]; Homo sapiens, HT-1080, 24 h): 27.4 nM
SMILES: Oc1c(-c2ccc3c(c2)OCO3)n[nH]c1-c1ccccc1

EC50 (HT-1080 [1]; Homo sapiens, HT-1080, 24 h): 23.1 nM
SMILES: COc1ccc(-c2[nH]nc(-c3ccc(Cl)cc3)c2O)cc1

EC50 (HT-1080 [1]; Homo sapiens, HT-1080, 24 h): 80.2 nM
SMILES: O=C(NO)c1ccc(-c2[nH]nc(-c3ccc(Cl)cc3)c2O)cc1

EC50 (HT-1080 [1]; Homo sapiens, HT-1080, 24 h): 51.1 nM
SMILES: COC(=O)c1ccc(-c2[nH]nc(-c3ccc(Cl)cc3)c2O)cc1

EC50 (HT-1080 [1]; Homo sapiens, HT-1080, 24 h): 79.6 nM
SMILES: Oc1c(-c2ccc(C(F)(F)F)cc2)n[nH]c1-c1ccccc1

EC50 (HT-1080 [1]; Homo sapiens, HT-1080, 24 h): 94.9 nM
SMILES: Oc1c(-c2ccccc2Cl)n[nH]c1-c1ccccc1

EC50 (HT-1080 [1]; Homo sapiens, HT-1080, 24 h): > 1000 nM
SMILES: Oc1c(-c2ccccc2)n[nH]c1-c1ccco1

EC50 (HT-1080 [1]; Homo sapiens, HT-1080, 24 h): > 1000 nM
SMILES: O=C(O)c1ccc(-c2[nH]nc(-c3ccc(Cl)cc3)c2O)cc1

EC50 (HT-1080 [1]; Homo sapiens, HT-1080, 24 h): 22 nM
SMILES: Cn1nc(-c2ccc(Cl)cc2)c(O)c1-c1ccccc1

EC50 (HT-1080 [1]; Homo sapiens, HT-1080, 24 h): 187 nM
SMILES: Oc1c(-c2cccc(Cl)c2)n[nH]c1-c1ccccc1

EC50 (HT-1080 [1]; Homo sapiens, HT-1080, 24 h): 22.6 nM
SMILES: Oc1c(-c2ccccc2)n[nH]c1-c1ccc(Br)cc1

EC50 (HT-1080 [1]; Homo sapiens, HT-1080, 24 h): > 1000 nM
SMILES: Clc1ccc(-c2cc(-c3ccccc3)n[nH]2)cc1
Activity [2]: > 200 µM | Activity [3]: > 100 µM

EC50 (HT-1080 [1]; Homo sapiens, HT-1080, 24 h): 23.4 nM | EC50 (786-0 [5]): 253 nM | EC50 (HT-1080 [6]): 75.2 nM | EC50 (HT-1080 [8]): 23.4 nM
SMILES: CCOC(=O)c1ccc(NC2CCCCC2)c(N)c1
inhibition (786-0 [4]): inactive | Activity [2]: 49.8 µM | EC50 (H9c2): 68.6 nM | inhibition (786-0 [7]): inactive | Activity [3]: 6.48 µM | inhibition (786-0 [9]): Active | inhibition (786-0 [10]): Active | Activity (HT-1080 [11]): 9.2% | EC50 (BJ): 38.2 nM | inhibition (786-0 [12]): Active | inhibition (786-0 [13]): inactive

EC50 (HT-1080 [1]; Homo sapiens, HT-1080, 24 h): 69.1 nM
SMILES: Oc1c(-c2ccccc2)n[nH]c1-c1ccccc1

EC50 (HT-1080 [1]; Homo sapiens, HT-1080, 24 h): 25.9 nM
SMILES: Oc1c(-c2ccc(Cl)cc2)n[nH]c1-c1cnc[nH]1

EC50 (HT-1080 [1]; Homo sapiens, HT-1080, 24 h): 44.8 nM
SMILES: CN(C)CCCNC(=O)c1ccc(-c2[nH]nc(-c3ccc(Cl)cc3)c2O)cc1

EC50 (HT-1080 [1]; Homo sapiens, HT-1080, 24 h): 26.1 nM
SMILES: Oc1ccc(-c2[nH]nc(-c3ccc(Cl)cc3)c2O)cc1O

EC50 (HT-1080 [1]; Homo sapiens, HT-1080, 24 h): 120 nM
SMILES: Cc1ccc(-c2[nH]nc(-c3ccc([N+](=O)[O-])cc3)c2O)cc1

EC50 (HT-1080 [1]; Homo sapiens, HT-1080, 24 h): 79.6 nM | EC50 (HT-1080 [1]; ht-1080): 42.4 nM
SMILES: Oc1c(-c2ccc(F)cc2)n[nH]c1-c1ccccc1

EC50 (HT-1080 [1]; Homo sapiens, HT-1080, 24 h): 31.7 nM
SMILES: COc1ccc(-c2[nH]nc(-c3ccc(Cl)cc3)c2O)cc1OC

EC50 (HT-1080 [1]; Homo sapiens, HT-1080, 24 h): 56.6 nM
SMILES: Oc1c(-c2ccc(Cl)cc2Cl)n[nH]c1-c1ccccc1

EC50 (HT-1080 [1]; Homo sapiens, HT-1080, 24 h): 187 nM
SMILES: Oc1c(-c2ccc(Cl)cc2)n[nH]c1-c1ccc(C(F)(F)F)cc1

EC50 (HT-1080 [1]; Homo sapiens, HT-1080, 24 h): 720 nM
SMILES: Cn1nc(-c2ccc(Cl)cc2)c(N)c1-c1ccccc1
Activity [2]: > 200 µM | Activity [3]: 14.6 µM

EC50 (HT-1080 [1]; Homo sapiens, HT-1080, 24 h): 30.8 nM | EC50 (HT-1080 [1]; ht-1080): 18.9 nM
SMILES: Oc1c(-c2ccc(Cl)cc2)n[nH]c1-c1ccccc1
Activity [2]: 112 µM | Activity [3]: 4.97 µM

EC50 (HT-1080 [1]; Homo sapiens, HT-1080, 24 h): 24.8 nM | EC50 (HT-1080 [1]; ht-1080): 32.1 nM
SMILES: COc1ccc(-c2n[nH]c(-c3ccccc3)c2O)cc1

EC50 (HT-1080 [1]; Homo sapiens, HT-1080, 24 h): 39.5 nM
SMILES: Oc1c(-c2ccc(-c3ccccc3)cc2)n[nH]c1-c1ccccc1

EC50 (HT-1080 [1]; Homo sapiens, HT-1080, 24 h): 24.6 nM
SMILES: Oc1c(-c2ccc(Cl)cc2)nn(-c2ccccc2)c1-c1ccccc1

EC50 (HT-1080 [1]; Homo sapiens, HT-1080, 24 h): 52.7 nM
SMILES: Oc1c(-c2ccc(Cl)cc2)n[nH]c1-c1ccc(F)cc1

EC50 (HT-1080 [1]; Homo sapiens, HT-1080, 24 h): 8.6 nM | Activity [14]: inactive | Activity [15]: inactive | Activity [16]: inactive | EC50 (786-0 [5]): 89.7 nM | Activity [18]: inactive | EC50 (HT-1080 [6]): 48.3 nM | EC50 (HT-1080 [8]): 8.6 nM
SMILES: Oc1ccc(-c2[nH]nc(-c3ccc(Cl)cc3)c2O)cc1
inhibition (786-0 [4]): Active | Activity [2]: 6.3 µM | EC50 (H9c2): 43.3 nM | Activity (HT-1080 [17]): Active | inhibition (786-0 [7]): Active | Activity [3]: 3.94 µM | inhibition (786-0 [9]): Active | inhibition (786-0 [10]): Active | Activity (HT-1080 [11]): 1.42% | EC50 (BJ): 11.3 nM | inhibition (786-0 [12]): Active | inhibition (786-0 [13]): Active

EC50 (HT-1080 [1]; Homo sapiens, HT-1080, 24 h): 44.8 nM
SMILES: Oc1c(-c2ccc(Cl)cc2)n[nH]c1-c1cccc2ccccc12

EC50 (HT-1080 [1]; Homo sapiens, HT-1080, 24 h): 81.9 nM
SMILES: CCNC(=O)c1ccc(-c2[nH]nc(-c3ccc(Cl)cc3)c2O)cc1

EC50 (HT-1080 [1]; Homo sapiens, HT-1080, 24 h): 150 nM
SMILES: CCCCc1[nH]nc(-c2ccccc2)c1O
